SENP7 block: blocks the human protease SENP7. Q9BQF6. inhibition, % at 5 µM. recombinant SENP7, Z-RLRGG-aminoluciferin luminescence, 40 min. actives 1.5% (n = 330,000). AID 434973;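 active means inhibition above about 50% at the single test dose, limit read from the data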
Target sequence (Q9BQF6 706-1050 limits assumed): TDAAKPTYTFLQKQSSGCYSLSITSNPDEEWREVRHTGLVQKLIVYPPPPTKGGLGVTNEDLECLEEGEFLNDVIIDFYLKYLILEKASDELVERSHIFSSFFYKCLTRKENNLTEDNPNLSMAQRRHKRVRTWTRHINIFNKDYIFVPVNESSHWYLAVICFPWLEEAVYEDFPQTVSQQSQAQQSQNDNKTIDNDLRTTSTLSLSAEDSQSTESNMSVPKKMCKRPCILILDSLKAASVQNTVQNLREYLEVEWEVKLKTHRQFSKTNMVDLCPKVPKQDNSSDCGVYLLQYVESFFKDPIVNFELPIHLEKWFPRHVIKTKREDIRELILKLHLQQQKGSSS
SENP6 block: blocks the human protease SENP6 | Recombinant SENP6 catalytic domain, aminoluciferin luminescence | Q9GZR1 | AID 2599 | actives 1.8% (n = 330,000) | inhibition, % at 10 µM;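 active means inhibition above about 50% at the single tested dose, limit read from the data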
SENP8 block-1: inhibitors of human SENP8 protease | Q96LD8 | actives 0.64% (n = 360,000) | inhibition, % at 20 µM | recombinant SENP8, Nedd8 substrate fluorescence; in the data active means inhibition mostly above about 40%, no sharp cut-off; inactive means mostly below about 27%
UBC13 polyUb: inhibitors of human UBC13 polyubiquitin chain formation | P61088 | TR-FRET | inhibition, % at 20 µM | actives 0.47% (n = 330,000); in the data active means inhibition above about 45%, passing the limit was not always enough
Target sequence (P61088 whole entry, looked up): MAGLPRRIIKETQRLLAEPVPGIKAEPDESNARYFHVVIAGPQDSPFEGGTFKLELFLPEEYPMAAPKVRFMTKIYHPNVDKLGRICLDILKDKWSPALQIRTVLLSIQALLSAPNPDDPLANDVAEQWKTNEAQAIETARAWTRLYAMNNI
Apaf-1 inh: blocks human Apaf-1 apoptosome activity; O14727; reconstituted apoptosome caspase-3 activity, DEVD-Rh110 fluorescence; AID 489030; inhibition, % at 20 µM; actives 0.71% (n = 330,000); active means inhibition of at least 40% at 20 µM
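Material: reconstituted apoptosome with Apaf-1, cytochrome c, caspase-9, procaspase-3, dATP / Buffer or medium: pH 7.5 Hepes buffer with CHAPS, BSA, DTT / Also added: cytochrome c with DEVD-Rh110 / Schedule: compound with Apaf-1, dATP, procaspase-3 30 min, then 50 min reaction, room temperature / Technique: rhodamine 110 fluorescence at Ex 480/Em 540 nm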
SENP8 block-2: blocks the human protease SENP8 | AID 2540 | actives 1.2% (n = 330,000) | inhibition, % at 10 µM | purified SENP8, Z-RLRGG-aminoluciferin cleavage, luminescence; in the data active means inhibition above about 50%
Apaf-1 inh conf: Apaf-1 inhibition, single-dose confirmed; reconstituted apoptosome, caspase-3 DEVD-Rh110 fluorescence; actives 25% (n = 1,800); AID 504614; inhibition, % at 20 µM; shares compounds with Apaf-1 inh;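 active means mean inhibition of at least 40% at 20 µM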
Rh110 quench: counter-screen for Apaf-1 inhibitors: fluorescence interference. 1,800 tested, under 10 active. AID 504615. Rh110 fluorescence interference, quenched caspase reaction. shares compounds with Apaf-1 inh. activation (fluorescence interference), % at 20 µM;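 active means signal rise of 40% or more at 20 µM, treated as a fluorescence artifact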
Apaf1 inh interf: Apaf-1 inhibitor counter-screen fluorescence artifact; IC50, µM; 460 tested, under 10 active; fluorescence interference counterscreen, Apaf-1 assay format; shares compounds with Apaf-1 inh; call rule not given here
Large screens that a line does not name were inactive (follow-up assays come after a bar, where shown). Sampled rows, rich in hits. Any-hit rate of the full collection: about 3%.

Cc1[nH]c2ccccc2c1/C=C/c1nc2ccccc2c(=O)[nH]1	none
CCOC(=O)c1ccc(NCc2cccnc2)cc1	none
Cn1c(C(=O)NCCN2CCCCCC2)cc2c(=O)n(C)c3ccccc3c21	Apaf-1 inh 43 | Apaf-1 inh conf inactive | Rh110 quench inactive
Cc1cccc(C)c1NC(=S)/C(=C(\[O-])c1cccs1)[n+]1ccccc1	none
O=C(Nc1ccc(O)cc1C(=O)O)c1ccc2c(c1)C(=O)N(Cc1ccco1)C2=O	none
Cc1ccc(C(=O)Nc2cnc3ccccn3c2=O)cc1	none
COCCNC(=O)CN1C(=O)NC2(CCOc3ccccc32)C1=O (centres undefined)	Apaf-1 inh 46 | Apaf-1 inh conf inactive | Rh110 quench inactive
O=C(NC1CCCC1)c1ccc2nc(-c3ccco3)c(-c3ccco3)nc2c1	Apaf-1 inh 44 | Apaf-1 inh conf inactive | Rh110 quench inactive
CCOc1cc(/C=C2/C(=O)N(c3ccccc3)N=C2C)ccc1OC(=O)c1cccs1	Apaf-1 inh 69 | Apaf-1 inh conf inactive | Rh110 quench inactive
COc1ccc(CCN(C)C(=O)c2ccc3c(=O)n4c(nc3c2)CCCCC4)cc1OC	none
O=C(CNC(=O)c1ccccc1)Nc1ccsc1C(=O)O	none
COc1ccccc1N1CCN(C(=O)c2ccc3c(Cl)c4c(nc3c2)CCCC4)CC1	Apaf-1 inh 41.2 | Apaf-1 inh conf inactive | Rh110 quench inactive
CCOC(=O)c1c(C)c2c(=O)[nH]cnc2n1-c1ccccc1	Apaf-1 inh 57.5 | Apaf-1 inh conf inactive | Rh110 quench inactive
CCN(CC(=O)Nc1ccccc1OC)C(=O)c1ccccc1Sc1ccccc1C#N	Apaf-1 inh 58 | Apaf-1 inh conf 42 | Rh110 quench inactive | Apaf1 inh interf inactive
COc1ccc(/C=C2/C(=O)N(c3ccccc3)N=C2C)cc1	SENP8 block-1 91, Apaf-1 inh 96 | Apaf-1 inh conf inactive | Rh110 quench inactive
Cc1ccc2c(c1)C(=O)C(=O)N2Cc1ccc(Cl)cc1	Apaf-1 inh 40 | Apaf-1 inh conf inactive | Rh110 quench inactive
COC(=O)CCC(=O)OC1(C)C(=O)C2=CN(CC3CC3)C(c3ccc(OC)cc3)=CC2=C(Br)C1=O (centres undefined)	Apaf-1 inh 66 | Apaf-1 inh conf 64 | Rh110 quench inactive | Apaf1 inh interf inactive
COc1ccccc1C(CNC(=O)c1cccc(S(=O)(=O)Nc2ccc(C)cc2)c1)N(C)C (centres undefined)	Apaf-1 inh 46.1 | Apaf-1 inh conf inactive | Rh110 quench inactive
CC(=O)N/N=C/c1c(C)[nH]n(-c2ccccc2)c1=O	none
c1ccc2ncccc2c1	none
CCCCN(C)Cc1cc(=O)oc2cc3c(cc12)CCCC3	none
COCCCN(C(=S)Nc1c(C)cc(C)cc1C)C(C)c1ccccn1 (centres undefined)	none
Cc1ccc(OCC(=O)N/N=C\c2c(C)n(C)c3ccccc23)c([N+](=O)[O-])c1	Apaf-1 inh 42 | Apaf-1 inh conf inactive | Rh110 quench inactive
COc1ccc(/C=C2/C(=O)N(c3ccccc3)N=C2C)cc1OC	SENP8 block-1 75, Apaf-1 inh 96 | Apaf-1 inh conf inactive | Rh110 quench inactive
Cc1ccc(NC(=O)c2ncn(CC(=O)N[C@H](CO)Cc3c[nH]c4ccccc34)n2)cc1C	Apaf-1 inh 74.3 (no result: SENP6 block, UBC13 polyUb, SENP8 block-2) | Apaf-1 inh conf inactive | Rh110 quench inactive
CCN(C(=O)COC(=O)CCn1c(C)csc1=O)c1c(N)n(Cc2ccccc2)c(=O)[nH]c1=O	none
Cc1[nH]n(-c2ccccc2)c(=O)c1/C=N/N(C)c1ccccc1	Apaf-1 inh 80 | Apaf-1 inh conf inactive | Rh110 quench inactive
COC(=O)C1=C(C)N(Cc2ccccc2)C(=NCc2ccc3c(c2)OCO3)N[C@H]1c1ccccc1	Apaf-1 inh 44.5 | Apaf-1 inh conf inactive | Rh110 quench inactive
COc1cccc2cc(C(=O)NCc3ccc(Cl)cc3)c(=N)oc12	Apaf-1 inh 42 | Apaf-1 inh conf inactive | Rh110 quench inactive
CCOc1cc(/C=C2\C(=O)N(CCC#N)N=C2C)ccc1OCC(N)=O	Apaf-1 inh 58 | Apaf-1 inh conf inactive | Rh110 quench inactive
O=C1c2ccccc2C(=O)N1CCCCN(C(=O)c1cc2ccccc2oc1=O)c1ccc(F)cc1F	none
FC(F)(F)C1=Nc2cccc3cccc(c23)N1	SENP8 block-1 61.6, Apaf-1 inh 66.1 | Apaf-1 inh conf 63.3 | Rh110 quench inactive | Apaf1 inh interf inactive
CCN(CCO)c1ccc(NC(=S)Nc2cccc(S(=O)(=O)N(C)C)c2)cc1	Apaf-1 inh 43 | Apaf-1 inh conf inactive | Rh110 quench inactive
COc1cccc2c1C(=O)c1c(O)c3c(c(O)c1C2=O)C[C@@](O)(C(=O)CO)C[C@@H]3O[C@H]1C[C@H](N)[C@H](O)[C@H](C)O1	Apaf-1 inh 57.7 | Apaf-1 inh conf 60.9 | Rh110 quench inactive | Apaf1 inh interf inactive
O=C(NCC(c1ccco1)N1CCCC1)c1cccc(S(=O)(=O)Nc2ccc(Br)cc2)c1 (centres undefined)	Apaf-1 inh 59 | Apaf-1 inh conf 42 | Rh110 quench inactive | Apaf1 inh interf inactive
Cc1nonc1C(=O)N/N=C/c1ccncc1	none
COC(=O)CCC(=O)OC1(C)C(=O)C2=CN(CCCOC(C)C)C(c3ccc(OC)cc3)=CC2=C(Br)C1=O (centres undefined)	Apaf-1 inh 79 | Apaf-1 inh conf 71 | Rh110 quench inactive | Apaf1 inh interf inactive
